# Data from paper PMC2822702 (Biochimica et biophysica acta, 2009).
# Experiments:
# wt Bid = biological target: T1, wt Bid (Mus musculus, UniProt P70444); experiment: ADIFAB fluorescence quenching; type: binding; conditions: recombinant mouse wt Bid, ADIFAB 0.2 μM, room temperature
# T1 sequence (P70444 1-195): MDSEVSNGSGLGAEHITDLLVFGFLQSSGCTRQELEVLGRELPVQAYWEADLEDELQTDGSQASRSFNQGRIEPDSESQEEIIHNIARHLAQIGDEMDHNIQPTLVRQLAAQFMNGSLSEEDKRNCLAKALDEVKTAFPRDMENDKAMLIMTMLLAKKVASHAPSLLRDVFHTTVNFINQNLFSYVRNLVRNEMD
# Procedure, shortened: (§1)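 Recombinant N-terminal His6-tagged mouse Bid was expressed in E. coli BL21(DE3)pLysS and purified on a chelating affinity column. ADIFAB at 0.2 μM in 10 mM Tris pH 8.0, 0.15 M NaCl, 1 mM EGTA was run alone or with Bid at 22–24 °C. Lipid ligand was titrated with excitation at 390 nm and emission read at 410–610 nm. Kd was taken from Stern–Volmer (F0/F) slopes.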
# Bid K157E = biological target: T2, Bid K157E (Mus musculus, UniProt P70444, K157E); experiment: ADIFAB fluorescence quenching; type: binding; conditions: recombinant mouse Bid K157E mutant, ADIFAB 0.2 μM, room temperature
# T2 sequence (P70444 1-195 K157E): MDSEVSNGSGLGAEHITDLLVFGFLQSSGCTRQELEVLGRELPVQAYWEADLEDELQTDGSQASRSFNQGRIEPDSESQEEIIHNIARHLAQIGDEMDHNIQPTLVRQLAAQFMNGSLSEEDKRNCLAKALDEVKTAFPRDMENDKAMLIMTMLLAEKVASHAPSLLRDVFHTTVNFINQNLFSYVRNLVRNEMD
# Procedure, shortened: as §1
# Bid R187E = biological target: T3, Bid R187E (Mus musculus, UniProt P70444, R187E); experiment: ADIFAB fluorescence quenching; type: binding; conditions: recombinant mouse Bid R187E mutant, ADIFAB 0.2 μM, room temperature
# T3 sequence (P70444 1-195 R187E): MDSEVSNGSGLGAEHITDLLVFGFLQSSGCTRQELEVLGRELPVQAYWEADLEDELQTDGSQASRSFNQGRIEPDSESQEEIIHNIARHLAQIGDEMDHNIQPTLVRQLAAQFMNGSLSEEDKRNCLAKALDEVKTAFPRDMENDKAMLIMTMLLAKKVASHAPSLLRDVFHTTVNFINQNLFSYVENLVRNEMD
# Procedure, shortened: as §1
# mouse liver mitochondria = experiment: Cell-free assay of cytochrome c release from isolated mitochondria; type: biochemical; conditions: for release of cytochrome c: 200 nM full-length recombinant Bid protein, no exogenous lysolipids, 15 min
# Procedure, shortened: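 They were incubated 15 min at 22 °C with 200 nM recombinant full-length mouse Bid plus 2 μM LPC-C16 added from ethanol, then pelleted. Supernatant cytochrome c was immunoblotted and quantified by densitometry (n=3, t-test), with controls of 500 μM LPC-C16 and no Bid.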
# [1] = system: FSK7 mouse mammary epithelial cells; experiment: Anoikis of mammary epithelial cells expressing YFP-tagged Bid; type: cell-based; conditions: FL Bid YFP over-expressed, 5 h detached
# Procedure, shortened: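 FSK7 cells were grown in DMEM/F-12 with 5 ng/ml EGF, 5 μg/ml insulin and 2% FCS at 37 °C, 5% CO₂. They were lipofected with C-terminal YFP-tagged full-length Bid or YFP alone. At 18 h post-transfection cells were detached onto polyHEMA for 5 h, cytospun, PFA-fixed and Hoechst-stained. Apoptosis was scored by nuclear morphology as mean ± SEM.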
molecule,measurement,setting,value
"CCCCCCCCCCCCCCCC(=O)OC[C@@H](O)COP(=O)([O-])OCC[N+](C)(C)C [LPC-C16, 1-palmitoyl-LPC]",Kd,wt Bid,~4000 nM
same,Kd,Bid K157E,~4000 nM
same,Kd,Bid R187E,5500 nM
same,enhancement of cytochrome c release,mouse liver mitochondria; 2 μM LPC-C16 with 200 nM K157E FL Bid,much stronger enhancement
same,increase in capacity of releasing cytochrome c,mouse liver mitochondria; 2 μM LPC-C16 with 200 nM R187E FL Bid,~2 fold
same,increase in capacity of releasing cytochrome c,mouse liver mitochondria; 2 μM LPC-C16 with 200 nM wt FL Bid,~2 fold
"CCCCCCCC/C=C\CCCCCCCC(=O)OC[C@@H](O)COP(=O)(O)OCC(O)CO (stereo partly drawn) [LPG-C18, 1-oleyl-LPG]",Kd,wt Bid,80 nM
same,Kd,Bid K157E,200 nM
same,Kd,Bid R187E,100 nM
monolysocardiolipin [MCL],Kd,wt Bid,1300 nM
same,Kd,Bid K157E,1800 nM
same,Kd,Bid R187E,~1400 nM
"wt Bid: recombinant full-length wild type mouse Bid with N-terminal six-histidine tag (protein, UniProt P70444 1-195, looked up, full-length N-terminal His6 tag) MDSEVSNGSGLGAEHITDLLVFGFLQSSGCTRQELEVLGRELPVQAYWEADLEDELQTDGSQASRSFNQGRIEPDSESQEEIIHNIARHLAQIGDEMDHNIQPTLVRQLAAQFMNGSLSEEDKRNCLAKALDEVKTAFPRDMENDKAMLIMTMLLAKKVASHAPSLLRDVFHTTVNFINQNLFSYVRNLVRNEMD",release of cytochrome c,mouse liver mitochondria,some release of cytochrome c
"R187E Bid: recombinant mouse Bid, arginine 187 replaced by glutamic acid (protein, UniProt P70444 1-195, looked up, variant R187E) BH3-interacting domain death …: MDSEVSNGSGLGAEHITDLLVFGFLQSSGCTRQELEVLGRELPVQAYWEADLEDELQTDGSQASRSFNQGRIEPDSESQEEIIHNIARHLAQIGDEMDHNIQPTLVRQLAAQFMNGSLSEEDKRNCLAKALDEVKTAFPRDMENDKAMLIMTMLLAKKVASHAPSLLRDVFHTTVNFINQNLFSYVENLVRNEMD",release of cytochrome c,mouse liver mitochondria,some release of cytochrome c
"K157E Bid YFP: C-terminal YFP-tagged full-length mouse Bid K157E expressed by transfection (protein, UniProt P70444 1-195, looked up, variant K157E, full-length C-terminal YFP fusion) MDSEVSNGSGLGAEHITDLLVFGFLQSSGCTRQELEVLGRELPVQAYWEADLEDELQTDGSQASRSFNQGRIEPDSESQEEIIHNIARHLAQIGDEMDHNIQPTLVRQLAAQFMNGSLSEEDKRNCLAKALDEVKTAFPRDMENDKAMLIMTMLLAEKVASHAPSLLRDVFHTTVNFINQNLFSYVRNLVRNEMD",sensitisation to anoikis compared with wt Bid,[1],no difference
"K157E Bid: recombinant mouse Bid, lysine 157 replaced by glutamic acid (protein, UniProt P70444 1-195, looked up, variant K157E) BH3-interacting domain death …: MDSEVSNGSGLGAEHITDLLVFGFLQSSGCTRQELEVLGRELPVQAYWEADLEDELQTDGSQASRSFNQGRIEPDSESQEEIIHNIARHLAQIGDEMDHNIQPTLVRQLAAQFMNGSLSEEDKRNCLAKALDEVKTAFPRDMENDKAMLIMTMLLAEKVASHAPSLLRDVFHTTVNFINQNLFSYVRNLVRNEMD",release of cytochrome c,mouse liver mitochondria,did not release cytochrome c
"wt Bid YFP: C-terminal YFP-tagged full-length wild type mouse Bid expressed by transfection (protein, UniProt P70444 1-195, looked up, full-length C-terminal YFP tag) MDSEVSNGSGLGAEHITDLLVFGFLQSSGCTRQELEVLGRELPVQAYWEADLEDELQTDGSQASRSFNQGRIEPDSESQEEIIHNIARHLAQIGDEMDHNIQPTLVRQLAAQFMNGSLSEEDKRNCLAKALDEVKTAFPRDMENDKAMLIMTMLLAKKVASHAPSLLRDVFHTTVNFINQNLFSYVRNLVRNEMD",apoptosis (cell death) after detachment,[1]; nuclear morphology,around 85%
"R187E Bid YFP: C-terminal YFP-tagged full-length mouse Bid R187E expressed by transfection (protein, UniProt P70444 1-195, looked up, variant R187E, full-length C-terminal YFP tag) MDSEVSNGSGLGAEHITDLLVFGFLQSSGCTRQELEVLGRELPVQAYWEADLEDELQTDGSQASRSFNQGRIEPDSESQEEIIHNIARHLAQIGDEMDHNIQPTLVRQLAAQFMNGSLSEEDKRNCLAKALDEVKTAFPRDMENDKAMLIMTMLLAKKVASHAPSLLRDVFHTTVNFINQNLFSYVENLVRNEMD",sensitisation to anoikis compared with wt Bid,[1],no difference
